# ChEMBL document CHEMBL1124344, “5-Piperazinylalkyl-2(3H)-oxazolones with neuroleptic activity” (J Med Chem, 1989)
# Key:
# dog (Canis familiaris) = test: Antagonistic activity against apomorphine-induced emesis, after 5 hour of peroral administration in dogs; conditions: Canis lupus familiaris, po
# Mus musculus [1] = test: Inhibition of spontaneous locomotor activity, after 5 hour of peroral administration in mouse; assay type: functional; conditions: po
# Method in brief: (§1)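 Mice in groups of five were dosed orally with gum arabic suspensions at 10 mL/kg after an overnight fast, with a vehicle control group. Locomotion was counted for 10 min in a photocell activity cage, in at least two groups per dose. ED50, by probit analysis, is the dose giving 50% inhibition against controls.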
# Mus musculus [2] = test: Inhibition of spontaneous locomotor activity, after 1 hour of peroral administration in mouse; assay type: functional; conditions: po
# Method in brief: as §1
# Mus musculus [3] = test: Inhibitory activity against tremorine-induced tremors, after 1 hour of peroral administration in mouse at dose 7.5 mg/kg; assay type: functional; conditions: route oral
# Method in brief: (§2)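 Male mice fasted overnight, dosed orally with arabic gum suspension (10 mL/kg) 1 or 5 h before test, vehicle controls included. Tremorine 20 mg/kg ip given 1 h after compounds; central (tremor) and peripheral (salivation) parasympathetic signs recorded. ED50 = dose protecting 50% of animals, by probit analysis.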
# Mus musculus [4] = test: Anticonvulsant activity against electroshock-induced convulsions, after 5 hour of peroral administration in mouse at a dose of 40 mg/kg; assay type: functional; conditions: route oral
# Method in brief: (§3)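 Compounds were dosed as bases suspended in arabic gum at 10 mL/kg orally, after an overnight fast, with vehicle controls. Protection meant no bilateral forepaw clonic seizures or head twitches (tryptamine), or no tonic hind-limb extension (the other two). ED50 is the dose protecting 50%, by probit analysis.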
# Mus musculus [5] = test: Anticonvulsant activity against pentylenetetrazole-induced convulsions, after 5 hour of peroral administration in mouse at a dose of 40 mg/kg; assay type: functional; conditions: route oral
# Method in brief: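 Male mice dosed orally (arabic gum, 10 mL/kg) 1 or 5 h before challenge with tryptamine 100 mg/kg iv, pentylenetetrazol 110 mg/kg ip, or maximal electroshock. Protection means no bilateral forepaw clonic seizures and head twitches (tryptamine) or no tonic hind-limb extension (others). ED50 protects 50% of mice.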
# Mus musculus [6] = test: Effect on skeletal muscle tone, after 1 hour of peroral administration in mouse at a dose of 100 mg/kg; assay type: functional; conditions: Muscle tissue, route oral
# Method in brief: (§4)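 Male mice were placed for 1 h on a 60° inclined wire screen just after dosing and 4 h later. In a second test, trained mice hung by the forepaws from a horizontal 1.8 mm wire 15 cm up; normal mice touch it with a hind paw within 2 s and stay ≥1 min. ED50 is the dose making 50% fall. Dosing was oral in gum arabic suspension at 10 mL/kg after an overnight fast.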
# Mus musculus [7] = test: Anticonvulsant activity against electroshock-induced convulsions, after 1 hour of peroral administration in mouse at a dose of 40 mg/kg; assay type: functional; conditions: route oral
# Method in brief: as §3
# Mus musculus [8] = test: Inhibition of spontaneous motor activity after 1 hour of peroral administration in mouse; assay type: functional; conditions: po
# Method in brief: as §1
# Rattus norvegicus [9] = organism: Rattus norvegicus; test: Body weight gain, after 2 hour of period of conditioned feeding in rats,; assay type: functional
# Method in brief: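 Female rats (250–280 g) were kept singly on a 22-h food deprivation schedule, with pellets 10–12 a.m. and water always available. After 30–40 days of training they were dosed 1 h before the 2-h feeding and weighed before and after it. Weight gain was expressed as a percentage of the two preceding control days. ED50 is the dose giving 50% reduction.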
# Mus musculus [10] = test: Contractile activity in skeletal muscles, after 1 hour of peroral administration in mouse at dose 30 mg/kg; assay type: functional; conditions: Muscle tissue, route oral
# Method in brief: as §4
# Mus musculus [11] = test: Anticonvulsant activity against pentylenetetrazole-induced convulsions, after 1 hour of peroral administration in mouse at a dose of 9.4 mg/kg; assay type: functional; conditions: route oral
# Method in brief: as §3
# Mus musculus [12] = test: Inhibitory activity against tremorine-induced tremors, after 1 hour of peroral administration in mouse at dose 20 mg/kg; assay type: functional; conditions: route oral
# Method in brief: as §2
# Mus musculus [13] = test: Inhibitory activity against tremorine-induced tremors, after 5 hour of peroral administration in mouse; assay type: functional; conditions: po
# Rattus norvegicus [14] = test: Inhibitory activity against norepinephrine-induced lethality, after 5 hour of peroral administration in rat at a dose of 40 mg/kg; assay type: functional; conditions: route oral
# Method in brief: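 Rats (80–90 g) dosed orally (arabic gum, 10 mL/kg) 1 or 5 h before norepinephrine 0.5 mg/kg iv, which kills unprotected rats within 30 min. ED50 is the dose protecting 50% of rats from lethality, by probit analysis.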
# Mus musculus [15] = test: Anticonvulsant activity against tryptamine-induced convulsions, after 1 hour of peroral administration in mouse at a dose of 40 mg/kg; assay type: functional; conditions: route oral
# Method in brief: as §3
# Mus musculus [16] = test: Anticonvulsant activity against electroshock-induced convulsions, after 1 hour of peroral administration in mouse at a dose of 100 mg/kg; assay type: functional; conditions: route oral
# Method in brief: as §3
# Mus musculus [17] = test: Anticonvulsant activity against pentylenetetrazole-induced convulsions, after 5 hour of peroral administration in mouse at a dose of 100 mg/kg; assay type: functional; conditions: route oral
# Method in brief: as §3
# Rattus norvegicus [18] = test: Antagonistic activity against apomorphine-induced stereotypy in rats, by administering perorally at a dose of 100 mg/kg; assay type: functional; conditions: route oral
# Method in brief: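 Male rats fasted overnight and given oral doses in arabic gum suspension (10 mL/kg) 1 h, or 1 and 5 h, before challenge. Apomorphine 3 mg/kg iv, with stereotypy observed 20 min later. ED50 is the dose inhibiting stereotypy in 50% of rats, per Janssen's method. Parenthetical entries give the maximal dose and percent activity.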
# Mus musculus [19] = test: Anticonvulsant activity against pentylenetetrazole-induced convulsions, after 1 hour of peroral administration in mouse at a dose of 100 mg/kg; assay type: functional; conditions: route oral
# Method in brief: as §3
# Mus musculus [20] = test: Potentiation against pentobarbital-induced sleeping, after 5 hour of peroral administration in mouse at a dose of 100 mg/kg; assay type: functional; conditions: route oral
# Method in brief: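 Female mice fasted overnight, dosed orally 1 or 5 h beforehand as arabic gum suspension, 10 mL/kg, with vehicle controls. Subhypnotic pentobarbital 10 mg/kg iv; 3 min later placed on back, effect scored as complete loss of righting reflex for at least 15 s. ED50 = dose producing this in 50% of mice, probit analysis.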
# Mus musculus [21] = test: Anticonvulsant activity against tryptamine-induced convulsions, after 5 hour of peroral administration in mouse at dose of 40 mg/kg; assay type: functional; conditions: route oral
# Method in brief: as §3
# Mus musculus [22] = test: Anticonvulsant activity against electroshock-induced convulsions, after 5 hour of peroral administration in mouse at dose of 100 mg/kg; assay type: functional; conditions: route oral
# Method in brief: as §3
# Mus musculus [23] = test: Contractile activity in skeletal muscles, after 1 hour of peroral administration in mouse at dose of 0 mg/kg; assay type: functional; conditions: Muscle tissue, route oral
# Method in brief: as §4
# Mus musculus [24] = test: Inhibitory activity against tremorine-induced tremors, after 5 hour of peroral administration in mouse at dose of 60 mg/kg; assay type: functional; conditions: route oral
# Method in brief: as §2
# Mus musculus [25] = test: Effect on skeletal muscle tone, after 1 hour of peroral administration in mouse at dose of 200 mg/kg; assay type: functional; conditions: Muscle tissue, route oral
# Method in brief: as §4
smiles,measurement,setting,value
CN(C)CCCN1c2ccccc2Sc2ccc(Cl)cc21 [CHLORPROMAZINE],ED50,dog (Canis familiaris),7.5 mg/kg
same,ED50,Mus musculus [1],4.8 mg/kg
same,ED50,Mus musculus [2],2.9 mg/kg
same,inhibition in vivo at 7.5 mg/kg,Mus musculus [3],0%
COc1ccccc1N1CCN(CCCC(=O)c2ccc(F)cc2)CC1 [FLUANISONE],inhibition in vivo at 40 mg/kg,Mus musculus [4],0%
same,inhibition in vivo at 40 mg/kg,Mus musculus [5],0%
same,inhibition in vivo at 100 mg/kg,Mus musculus [6],30%
same,inhibition in vivo at 40 mg/kg,Mus musculus [7],0%
same,ED50,Mus musculus [8],7.7 mg/kg
same,ED50,Rattus norvegicus [9],6 mg/kg
O=C(CCCN1CCC(O)(c2ccc(Cl)cc2)CC1)c1ccc(F)cc1 [HALOPERIDOL],inhibition in vivo at 30 mg/kg,Mus musculus [10],0%
same,inhibition in vivo at 9.4 mg/kg,Mus musculus [11],0%
same,inhibition in vivo at 20 mg/kg,Mus musculus [12],0%
same,ED50,Mus musculus [13],20 mg/kg
O=c1[nH]c(-c2ccc(F)cc2)c(CCN2CCN(c3cc(Cl)cc(Cl)c3)CC2)o1 [LODIPERONE],inhibition in vivo at 40 mg/kg,Rattus norvegicus [14],10%
same,inhibition in vivo at 40 mg/kg,Mus musculus [15],0%
same,inhibition in vivo at 100 mg/kg,Mus musculus [16],0%
same,inhibition in vivo at 100 mg/kg,Mus musculus [17],0%
same,inhibition in vivo at 100 mg/kg,Rattus norvegicus [18],0%
same,inhibition in vivo at 100 mg/kg,Mus musculus [19],0%
same,inhibition in vivo at 100 mg/kg,Mus musculus [20],0%
COc1ccccc1N1CCN(CCc2oc(=O)[nH]c2-c2ccc(F)cc2)CC1 [ZOLOPERONE],inhibition in vivo at 40 mg/kg,Mus musculus [21],0%
same,inhibition in vivo at 100 mg/kg,Mus musculus [22],0%
same,ED50,Mus musculus [23],179 mg/kg
same,inhibition in vivo at 60 mg/kg,Mus musculus [24],0%
same,inhibition in vivo at 200 mg/kg,Mus musculus [25],0%
